Measured values published in ChEMBL document CHEMBL5247578, “Effective synthesis of benzimidazoles-imidazo[1,2-a]pyrazine conjugates: A comparative study of mono-and bis-benzimidazoles for antitumor activity” (Eur J Med Chem, 2019).

Experiments:
786-0 = assay: Antiproliferative activity against human 786-0 cells assessed as cell growth at 0.0001 M incubated for 48 hrs by SRB assay relative to control; assay type: functional; conditions: read-out: Activity
Method in brief: (§1)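 NCI-60 five-dose screen over 10^-4–10^-8 M (10-fold dilutions). Cells grown in RPMI 1640 with 5% FBS and 2 mM L-glutamine, seeded at 5,000–40,000 cells/well and preincubated 24 h. Drug from DMSO stock, 48 h at 37 °C, 5% CO2. Adherent cells TCA-fixed and stained with 0.4% SRB; A515 read. Percent growth = (Ti−Tz)/(C−Tz)×100, or (Ti−Tz)/Tz×100 when Ti<Tz.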

DU-145 = assay: Antiproliferative activity against human DU-145 cells assessed as cell growth at 0.00000001 M incubated for 48 hrs by SRB assay relative to control; assay type: functional; conditions: dose 10 nM, read-out: Activity; method in brief: as §1
HT-29 = assay: Antiproliferative activity against human HT-29 cells assessed as cell growth inhibition by measuring lethal concentration incubated for 48 hrs by sulforhodamine B assay; assay type: functional; conditions: read-out: LC50 (the source's name)
MOLT-4 [1] = assay: Antiproliferative activity against human MOLT-4 cells assessed as cell growth inhibition by measuring lethal concentration incubated for 48 hrs by sulforhodamine B assay; assay type: functional; conditions: read-out: LC50 (the source's name)
SF-539 = assay: Antiproliferative activity against human SF-539 cells assessed as cell growth at 0.0000001 M incubated for 48 hrs by SRB assay relative to control; assay type: functional; conditions: dose 100 nM, read-out: Activity
SNB-75 = assay: Antiproliferative activity against human SNB-75 cells assessed as cell growth at 0.000001 M incubated for 48 hrs by SRB assay relative to control; assay type: functional; conditions: read-out: Activity
OVCAR-4 [2] = assay: Antiproliferative activity against human OVCAR-4 cells assessed as cell growth inhibition by measuring lethal concentration incubated for 48 hrs by sulforhodamine B assay; assay type: functional; conditions: read-out: LC50 (the source's name)
U-251 = assay: Antiproliferative activity against human U-251 cells assessed as cell growth at 0.0000001 M incubated for 48 hrs by SRB assay relative to control; assay type: functional; conditions: dose 100 nM, read-out: Activity
ACHN [3] = assay: Antiproliferative activity against human ACHN cells assessed as cell growth at 0.0001 M incubated for 48 hrs by SRB assay relative to control; assay type: functional; conditions: read-out: Activity; method in brief: as §1
SK-MEL-2 = assay: Growth inhibition against human SK-MEL-2 cells assessed as total growth inhibitory concentration incubated for 48 hrs by sulforhodamine B assay; assay type: functional
EKVX = assay: Antiproliferative activity against human EKVX cells assessed as cell growth at 0.000001 M incubated for 48 hrs by SRB assay relative to control; assay type: functional; conditions: read-out: Activity
Method in brief: (§2)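 NCI-60 five-dose screen (10^-4 to 10^-8 M). Cells grown in RPMI 1640 with 5% FBS and 2 mM L-glutamine, plated at 5,000-40,000 cells/well and preincubated 24 h. Drug given from DMSO stock, then 48 h at 37 °C, 5% CO2. For adherent lines, cells fixed with cold TCA, SRB-stained and read at 515 nm. Percent growth taken against time-zero and untreated control.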

MOLT-4 [4] = assay: Growth inhibition against human MOLT-4 cells incubated for 48 hrs by sulforhodamine B assay; assay type: functional
A549 = assay: Growth inhibition against human A549 cells assessed as total growth inhibitory concentration incubated for 48 hrs by sulforhodamine B assay; assay type: functional
TK-10 [5] = assay: Growth inhibition against human TK-10 cells incubated for 48 hrs by sulforhodamine B assay; assay type: functional
A498 [6] = assay: Antiproliferative activity against human A498 cells assessed as cell growth at 0.000001 M incubated for 48 hrs by SRB assay relative to control; assay type: functional; conditions: read-out: Activity; method in brief: as §1
UACC-62 = assay: Antiproliferative activity against human UACC-62 cells assessed as cell growth at 0.00000001 M incubated for 48 hrs by SRB assay relative to control; assay type: functional; conditions: dose 10 nM, read-out: Activity
TK-10 [7] = assay: Antiproliferative activity against human TK-10 cells assessed as cell growth at 0.00001 M incubated for 48 hrs by SRB assay relative to control; assay type: functional; conditions: read-out: Activity
UO-31 = assay: Growth inhibition against human UO-31 cells incubated for 48 hrs by sulforhodamine B assay; assay type: functional
SR = assay: Antiproliferative activity against human SR cells assessed as cell growth at 0.000001 M incubated for 48 hrs by SRB assay relative to control; assay type: functional; conditions: read-out: Activity
OVCAR-4 [8] = assay: Antiproliferative activity against human OVCAR-4 cells assessed as cell growth at 0.000001 M incubated for 48 hrs by SRB assay relative to control; assay type: functional; conditions: read-out: Activity
OVCAR-8 = assay: Antiproliferative activity against human OVCAR-8 cells assessed as cell growth at 0.00001 M incubated for 48 hrs by SRB assay relative to control; assay type: functional; conditions: read-out: Activity
LOX IMVI [9] = assay: Growth inhibition against human LOX IMVI cells incubated for 48 hrs by sulforhodamine B assay; assay type: functional
NCI-H460 = assay: Antiproliferative activity against human NCI-H460 cells assessed as cell growth inhibition by measuring lethal concentration incubated for 48 hrs by sulforhodamine B assay; assay type: functional; conditions: read-out: LC50 (the source's name)
A498 [10] = assay: Growth inhibition against human A498 cells incubated for 48 hrs by sulforhodamine B assay; assay type: functional
ACHN [11] = assay: Antiproliferative activity against human ACHN cells assessed as cell growth at 0.00000001 M incubated for 48 hrs by SRB assay relative to control; assay type: functional; conditions: dose 10 nM, read-out: Activity; method in brief: as §1
OVCAR-3 = assay: Growth inhibition against human OVCAR-3 cells assessed as total growth inhibitory concentration incubated for 48 hrs by sulforhodamine B assay; assay type: functional
NCI-H522 = assay: Antiproliferative activity against human NCI-H522 cells assessed as cell growth at 0.00001 M incubated for 48 hrs by SRB assay relative to control; assay type: functional; conditions: read-out: Activity
LOX IMVI [12] = assay: Antiproliferative activity against human LOX IMVI cells assessed as cell growth at 0.00000001 M incubated for 48 hrs by SRB assay relative to control; assay type: functional; conditions: dose 10 nM, read-out: Activity
SF-268 = assay: Antiproliferative activity against human SF-268 cells assessed as cell growth at 0.000001 M incubated for 48 hrs by SRB assay relative to control; assay type: functional; conditions: read-out: Activity
Calf thymus DNA = assay: Binding affinity to calf thymus DNA assessed as fluorescence quenching intensity at 5 uM at temperature of 298 K by fluorescence spectroscopic method relative to control; assay type: nucleic-acid assay; conditions: Bos taurus
MCF7 [13] = assay: Antiproliferative activity against human MCF7 cells assessed as cell growth at 0.0000001 M incubated for 48 hrs by SRB assay relative to control; assay type: functional; conditions: dose 100 nM, read-out: Activity
NCI-H322M = assay: Antiproliferative activity against human NCI-H322M cells assessed as cell growth at 0.0001 M incubated for 48 hrs by SRB assay relative to control; assay type: functional; conditions: read-out: Activity
MCF7 [14] = assay: Growth inhibition against human MCF7 cells assessed as total growth inhibitory concentration incubated for 48 hrs by sulforhodamine B assay; assay type: functional
LOX IMVI [15] = assay: Antiproliferative activity against human LOX IMVI cells assessed as cell growth at 0.00001 M incubated for 48 hrs by SRB assay relative to control; assay type: functional; conditions: read-out: Activity
HOP-62 = assay: Antiproliferative activity against human HOP-62 cells assessed as cell growth at 0.0000001 M incubated for 48 hrs by SRB assay relative to control; assay type: functional; conditions: dose 100 nM, read-out: Activity; method in brief: as §2
OVCAR-5 = assay: Antiproliferative activity against human OVCAR-5 cells assessed as cell growth at 0.000001 M incubated for 48 hrs by SRB assay relative to control; assay type: functional; conditions: read-out: Activity

SMILES | growth at 100 µM (786-0) | growth at 0.01 µM (DU-145) | CC50 (HT-29) | CC50 (MOLT-4 [1]) | growth at 0.1 µM (SF-539) | growth at 1 µM (SNB-75) | CC50 (OVCAR-4 [2]) | growth at 0.1 µM (U-251) | growth at 100 µM (ACHN [3]) | TGI (SK-MEL-2) | growth at 1 µM (EKVX) | GI50 (MOLT-4 [4]) | TGI (A549) | GI50 (TK-10 [5]) | growth at 1 µM (A498 [6]) | growth at 0.01 µM (UACC-62) | growth at 10 µM (TK-10 [7]) | GI50 (UO-31) | growth at 1 µM (SR) | growth at 1 µM (OVCAR-4 [8]) | further results
COc1ccc(-c2cn3ccnc3c(-c3ccc4ncn(C5CCCCC5)c4c3)n2)cc1 | 2% | 103% | > 100 µM | > 100 µM | 97% | 45% | > 100 µM | 104% | 23% | > 100 µM | 73% | 2.66 µM | > 100 µM | 2.99 µM | 44% | 94% | 13% | 1.35 µM | 48% | 84% | growth at 10 µM (OVCAR-8): 8%; GI50 (LOX IMVI [9]): 0.741 µM; CC50 (NCI-H460): > 100 µM; GI50 (A498 [10]): 0.742 µM; growth at 0.01 µM (ACHN [11]): 93%; TGI (OVCAR-3): > 100 µM; growth at 10 µM (NCI-H522): -7%; growth at 0.01 µM (LOX IMVI [12]): 95%; growth at 1 µM (SF-268): 65%; Activity (Calf thymus DNA): 75%; growth at 0.1 µM (MCF7 [13]): 92%; growth at 100 µM (NCI-H322M): 67%; TGI (MCF7 [14]): > 100 µM; growth at 10 µM (LOX IMVI [15]): 17%; growth at 0.1 µM (HOP-62): 93%; growth at 1 µM (OVCAR-5): 75%
c1ccc(Cn2cnc3ccc(-c4nc(-c5ccc6c(c5)ncn6C5CCCCC5)cn5ccnc45)cc32)cc1 | 4% | 99% | > 100 µM | > 100 µM | 92% | 60% | > 100 µM | 107% | 23% | 4.85 µM | 76% | 1.67 µM | 4.97 µM | 3.52 µM | 97% | 92% | 11% | 1.72 µM | 63% | 96% | growth at 10 µM (OVCAR-8): -23%; GI50 (LOX IMVI [9]): 1.64 µM; CC50 (NCI-H460): > 100 µM; GI50 (A498 [10]): 1.86 µM; growth at 0.01 µM (ACHN [11]): 96%; TGI (OVCAR-3): 5.79 µM; growth at 10 µM (NCI-H522): -37%; growth at 0.01 µM (LOX IMVI [12]): 98%; growth at 1 µM (SF-268): 82%; Activity (Calf thymus DNA): 35%; growth at 0.1 µM (MCF7 [13]): 90%; growth at 100 µM (NCI-H322M): 14%; TGI (MCF7 [14]): > 100 µM; growth at 10 µM (LOX IMVI [15]): -90%; growth at 0.1 µM (HOP-62): 86%; growth at 1 µM (OVCAR-5): 89%
